SKN-1 inh: suppressors of acrylamide-induced Pgst-4::GFP reporter in worms, primary screen, SKN-1 inhibitor project, whole organism, uHTS, GFP/RFP fluorescence ratio, strain VP596. 0.49% of 360,000 active. C. elegans VP596 Pgst-4::GFP/RFP ratio, 24 h. inhibition, % at 21.8 µM;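 active means interference check ratio from 0.5 to 1.5 plus GFP to RFP signal ratio inhibition reaching or exceeding a fixed threshold, cut at about 30% in these data, passing the limit was not always enough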
DAGLB inh: DAGLB lipase inhibitors, primary screen, biochemical, fluorescence, HTS | Diacylglycerol lipase-beta (Homo sapiens), Q8NCG7 | HEK293T DAGLB membrane lysate, EnzChek fluorogenic substrate | inhibition, % at 5.17 µM | 0.059% of 340,000 active | AID 504411, 2011; in the data active means inhibition above about 34%;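 further: 0% = enzyme with vehicle and 100% = wells lacking enzyme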
Target sequence (Q8NCG7 whole entry, looked up): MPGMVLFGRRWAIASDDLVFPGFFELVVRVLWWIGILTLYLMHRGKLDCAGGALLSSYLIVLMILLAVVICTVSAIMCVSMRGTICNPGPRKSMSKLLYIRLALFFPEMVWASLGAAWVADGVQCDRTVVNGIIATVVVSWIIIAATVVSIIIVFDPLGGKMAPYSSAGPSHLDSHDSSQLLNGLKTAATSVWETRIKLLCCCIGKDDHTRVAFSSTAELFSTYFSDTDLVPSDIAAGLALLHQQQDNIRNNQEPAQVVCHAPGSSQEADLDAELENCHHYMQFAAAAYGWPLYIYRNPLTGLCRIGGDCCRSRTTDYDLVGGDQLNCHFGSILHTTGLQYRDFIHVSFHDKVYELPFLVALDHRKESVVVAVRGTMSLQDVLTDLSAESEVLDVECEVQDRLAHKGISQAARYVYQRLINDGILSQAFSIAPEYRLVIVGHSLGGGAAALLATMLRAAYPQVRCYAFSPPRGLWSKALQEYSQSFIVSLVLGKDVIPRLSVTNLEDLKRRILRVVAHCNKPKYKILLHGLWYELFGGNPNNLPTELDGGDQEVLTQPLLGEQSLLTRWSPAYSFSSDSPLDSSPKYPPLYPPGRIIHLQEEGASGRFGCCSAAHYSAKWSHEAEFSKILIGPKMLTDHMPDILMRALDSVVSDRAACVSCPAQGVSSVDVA
hiPSC survival: enhancers of single-cell hiPSC survival, primary screen, ATPlite luminescence | AID 602274, 2012 | 100% = ROCK inhibitor wells, 0% = DMSO | 0.044% of 360,000 active | survival enhancement, % at 20 µM; in the data active means survival enhancement above about 18%;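 further: cells exposed to compounds for 16 hours before the ATP read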
MT1-MMP act inh: blockers of MT1-MMP proenzyme processing, primary screen, HT1080 RFP-PRO-GFP cells, GFP/RFP fluorescence; Matrix metalloproteinase-14 (Homo sapiens), P50281; GFP/RFP ratio fluorescence, overnight; percent of plate control window, DMSO zero; GFP/RFP ratio change, % at 20 µM; 0.061% of 360,000 active; AID 651647, 2012;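 active means GFP/RFP ratio change of at least 30% with cell ATP level not reduced by more than half and red fluorescence within 50% of control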
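Assay system: HT1080 RFP-PRO-GFP cells | Dosing: 20 µM single dose, 1% DMSO | Incubation: Cells overnight before dosing, compound overnight, 37 °C, 5% CO2 | Evaluation: GFP/RFP fluorescence ratio | Control set: DMSO-only wells and HT1080 RFP-L50D-GFP cell wells as references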
Cneo AK release: Cryptococcus neoformans cell lysis inducers, primary screen, AK release luminescence, single concentration | C. neoformans lysis, adenylate kinase release luminescence, 4 h; normalised: neutral wells 0, clomiphene wells 100 | lysis activity, % at 15 µM | 0.2% of 360,000 active | AID 651654, 2012;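 active means mean lysis activity across replicates of at least 80%, whatever share of replicates individually reach that level; inactive means mean lysis activity below 80%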
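Assay system: log-phase C. neoformans yeast / Quantity: yeast cell density of 5 × 10^6 cells/mL / Medium: fresh YPD growth medium / Compound: single dose / Timing: static 4 h at 37 °C with compound, 1 h detection / Measured by: adenylate kinase release luminescence / Read-out: lysis from increased AK signal / Benchmarks: Clomiphene as positive lysis control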
Ecoli rRNA inh: reduced GFP signal of wild-type E. coli, primary screen, bacterial rRNA inhibitor project, GFP/RFP fluorescence, OD600, single point | GFP signal change (wild-type ribosome), % (concentration not given with the values) | E. coli WT GFP vs humanized-ribosome RFP mutants, 24 h; stronger effect = lower value; DMSO median 0, no signal -100 | 1.6% of 350,000 active;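 active means significant combined selectivity score with lowered wild-type GFP, culture density cut under 30%, mutant RFP and density less affected; inactive means any of these conditions unmet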
* marks the source's active call; other numbers are inactive results; x = not tested or not shown. Shown are actives, neighbours in structure and some others; about 1.8% of the full set was active somewhere.

SMILES | SKN-1 inh | DAGLB inh | hiPSC survival | MT1-MMP act inh | Cneo AK release | Ecoli rRNA inh
COc1ccccc1NC(=O)CSc1ccc(-c2cccs2)nn1 | 1 | -5 | 0 | 3 | x | -27*
CC(OC(=O)c1cc(S(=O)(=O)Nc2ccc(F)cc2)ccc1Cl)C(=O)Nc1ccc2c(c1)OCCO2 (stereo not drawn) | -9 | -6 | 0 | 0 | x | x
Cc1cc(C)cc(NC(=O)Nc2ccc(-n3ccc(C(F)(F)F)n3)cc2)c1 | 12 | -7 | 0 | 7 | -4 | -2
O=C(NCC[C@H]1CC[C@H](NS(=O)(=O)c2ccc(F)cc2)[C@@H](CO)O1)c1ccc2c(c1)OCO2 | 9 | x | x | -1 | 102* | -7
O=C(Nc1ccccc1)c1ccc(-c2ccccc2Cl)o1 | -8 | -17 | -2 | 9 | -2 | 0
O=S(=O)(c1ccccc1)N1CCN(Cc2ccccc2C(F)(F)F)CC1 | 13 | -2 | 0 | -4 | -4 | x
CCCNC(=O)N(C)C[C@@H]1Oc2ncc(C#CC3CCCCC3)cc2C(=O)N([C@H](C)CO)C[C@H]1C | x | x | x | x | 2 | -1
COc1cc(/C=N/NS(=O)(=O)c2ccc(C(C)(C)C)cc2)cc([N+](=O)[O-])c1O | 3 | 13 | 1 | 13 | x | -36*
O=C(CN(Cc1ccccc1)S(=O)(=O)c1ccccc1)N/N=C/c1ccccc1[N+](=O)[O-] | 5 | 4 | 4 | -5 | 0 | -19*
O=C(N/N=C/c1cccc([N+](=O)[O-])c1O)C(O)(c1ccccc1)c1ccccc1 | 11 | 11 | 0 | 1 | -2 | -18*
CC(=O)Nc1ccccc1OCc1nnc(-c2ccc(Cl)cc2)o1 | 2 | -2 | -1 | 2 | 0 | -23
C[C@H](CO)N1C[C@H](C)[C@@H](CN(C)S(=O)(=O)c2cn(C)cn2)Oc2cc(C#Cc3ccccc3)ccc2S1(=O)=O | x | x | x | x | 1 | -3
CCN(CC)CCN(C(=O)c1c(F)cccc1F)c1nc2cc(C)cc(C)c2s1 | 8 | -9 | -1 | 3 | x | -31*
CO[C@H]1CN(C)C(=O)c2cc(NC(=O)C3CCOCC3)ccc2OC[C@@H](C)NC[C@@H]1C | x | x | x | x | -5 | 0
Fc1ccccc1CNCCC(Cc1ccccc1)c1ccc2c(c1)OCO2 (stereo not drawn) | 7 | -4 | -1 | -4 | 2 | -51*
COc1cc(NC(=O)c2cccc3c2C(=O)N(C2CCCCC2)C3)cc(OC)c1OC | 5 | 1 | 0 | -5 | 1 | -41*
CC[n+]1c(/C=C/c2ccc(OC(C)=O)c(OC)c2)ccc2ccccc21 | 0 | -2 | -1 | 0 | -4 | -14*
CN1C(=O)c2cc(NC(=O)c3ccc(F)c(F)c3)ccc2OC[C@H]2O[C@@H](CC(=O)O)CC[C@@H]21 | x | x | x | x | 4 | 1
CO[C@H]1CN(C)C(=O)c2cc(NC(=O)NC(C)C)ccc2OC[C@@H](C)N(Cc2ccccn2)C[C@H]1C | x | x | x | x | 0 | 1
O=C(O)c1cccc2c1-c1ccccc1/C2=N\Nc1ccccc1 | 2 | 5 | 0 | -5 | -4 | -39*
Cc1cc(C)c2nc(N3CCN(C(=O)c4cccs4)CC3)sc2c1 | -1 | -13 | 0 | -1 | 148* | -10
CC(C)C[C@H]1COc2cc(NCc3ccc(Cl)c(Cl)c3)ccc2S(=O)(=O)N1 | x | x | x | x | x | -26*
CCCNc1c(F)c(F)c2c(C)c3ccccc3nc2c1F | 39* | -9 | -1 | -64 | -4 | x
O=C(N[C@@H]1CC[C@H](CC(=O)N2CCCCC2)O[C@H]1CO)c1ccc2c(c1)OCO2 | x | x | x | x | -9 | -5
CCc1cc(C(=O)c2ccc(OC)cc2)c(NC(=O)CC(C)(C)CC(=O)O)s1 | 4 | 2 | 1 | -8 | x | -28*
SMILES | SKN-1 inh | DAGLB inh | hiPSC survival | MT1-MMP act inh | Cneo AK release | Ecoli rRNA inh
Cc1ccc(-c2noc(CSc3nnc(Cc4ccccc4)n3-c3cccc(C)c3)n2)cc1 | -5 | -4 | -2 | -2 | -1 | -7
COc1cc2c(cc1OC)C(C1C(=O)CC(C)(C)CC1=O)N(C(=O)CCl)CC2 (stereo not drawn) | 9 | 1 | 1 | -2 | x | 26
Cc1cccc(C)c1NC(=O)CN(C)C(C)C(=O)Nc1ccccc1-c1ccccc1 (stereo not drawn) | -11 | -2 | 0 | -2 | 3 | -25*
Cc1cc(-c2csc(NC(=O)c3ccc(=O)n(C)n3)n2)c(C)n1CC1CCCO1 (stereo not drawn) | 39* | 1 | 2 | 0 | x | x
O=C(O)c1cccc(NN=C2c3ccccc3-c3ccccc32)c1 | 5 | 9 | 1 | -2 | x | -53*
O=C(COCC(=O)Nc1cccc(C(F)(F)F)c1)Nc1cccc(C(F)(F)F)c1 | -1 | -5 | -2 | 13 | 1 | x
O=[N+]([O-])c1ccc(N2CCN(S(=O)(=O)c3ccccc3)CC2)cc1NCC1CCCO1 (stereo not drawn) | 0 | 1 | 2 | 4 | 7 | x
O=C(Nc1ccc(N2CCOCC2)cc1)c1cc2c(s1)CCCCC2 | 22 | 2 | -1 | 8 | x | -22*
O=C(Nc1ccc(S(=O)(=O)N2CCOCC2)cc1)c1ccc([N+](=O)[O-])o1 | 18 | 2 | 0 | 2 | 2 | -24*
CCOC(=O)N1CCC(N2Cc3cccc(C(=O)Nc4ccccc4OC)c3C2=O)CC1 | 22 | 0 | 0 | 0 | 15 | -21*
C[C@H](CO)N1C[C@H](C)[C@@H](CN(C)C)Oc2c(NC(=O)Cc3cn(C)c4ccccc34)cccc2C1=O | x | x | x | x | x | 0
Oc1cccc(NC(=S)N=Nc2c(O)[nH]c3ccccc23)c1 | 0 | 8 | 0 | 7 | -5 | -54*
COc1cccc(S(=O)(=O)N2CCCCN3[C@@H](CO)[C@@H](c4ccc(C#CCC(C)C)cc4)[C@@H]3C2)c1 | x | x | x | x | 84* | -33
Clc1ccccc1/C=C/c1ccnc2ccccc12 | 35* | -11 | -1 | -4 | 3 | -56
CO[C@@H](CN(C)Cc1ccc2c(c1)OCO2)[C@@H](C)CN(C(=O)c1ccccc1)[C@H](C)CO | x | x | x | x | 96* | 4
COC(=O)C1=CN(Cc2ccc(F)cc2)C=C(C(=O)OC)C1c1cc(OC)c(OC)c(OC)c1 | -17 | -3 | 0 | -1 | 0 | -24*

Compound activity deposited in PubChem by several laboratories.
